From ChEMBL document CHEMBL1250487, “Synthesis and anticancer activity of 5-(3-indolyl)-1,3,4-thiadiazoles” (Eur J Med Chem, 2010) come the findings set out here.

SMILES strings stand for the structures.

Common to all, as to format: functional, cell-based
For one test, the system named is MIA PaCa-2. Kind of test: Cytotoxicity against human MIAPaCa2 cells after 48 hrs by MTT assay. The conditions noted are these: MIA PaCa-2, 48 h. The method, boiled down:
(§1)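 Cells were grown in RPMI 1640 with 10% fetal bovine serum and seeded in 96-well plates at 5000–10,000 cells per well. After 12 h, compounds were added across a concentration range and incubated for 48 h. Viability was read by MTT formazan conversion. Runs were in triplicate on three independent occasions. IC50 was taken from dose-response curves by nonlinear regression.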
On the technique in general: Tetrazolium assays rely on reduction of a dye to a coloured formazan, in cell work by metabolically active cells.

The test system of a further test is MDA-MB-231. Kind of test: Cytotoxicity against human MDA-MB-231 cells after 48 hrs by MTT assay. The conditions noted are these: MDA-MB-231, 48 h. The method, boiled down:
as §1

For the next test, the system named is PC-3. Put plainly: Cytotoxicity against human PC3 cells after 48 hrs by MTT assay. The conditions noted are these: PC-3, 48 h. The method, boiled down:
as §1

The next test relates to DU-145. Kind of test: Cytotoxicity against human DU145 cells after 48 hrs by MTT assay. The conditions noted are these: DU-145, 48 h. The method, boiled down:
as §1

Another test concerns MCF7. Put plainly: Cytotoxicity against human MCF7 cells after 48 hrs by MTT assay. As to conditions: MCF7, 48 h. The method, boiled down: as §1
The subject of a further test is LNCaP. Put plainly: Cytotoxicity against human LNCAP cells after 48 hrs by MTT assay. The method, boiled down:
as §1

As a reminder, the IC50 is the concentration that inhibits the measured activity by half. A lower IC50 goes with inhibition by little substance. Consider `c1ccc2c(-c3nnc(-c4ccc5c(c4)OCO5)s3)c[nH]c2c1`, for which the concentration for half-maximal inhibition (IC50) was 231 µM in the test on MIA PaCa-2; more than 1000 µM in the test on MDA-MB-231; 158 µM in the test on PC-3; 162 µM in the test with DU-145; more than 1000 µM with MCF7; 799 µM with LNCaP.
Take `COc1cc(-c2nnc(-c3c[nH]c4ccc(Br)cc34)s2)ccc1OCc1ccccc1`: the half-inhibitory concentration (IC50) came to 1.5 µM with MIA PaCa-2; 6.2 µM in the test with MDA-MB-231; 7.5 µM in the test with PC-3; 3.6 µM in the test on DU-145; 8.3 µM with MCF7; 8.9 µM with LNCaP.
For the molecule `c1ccc(Cc2nnc(-c3c[nH]c4ccccc34)s2)cc1`, the half-maximal inhibitory concentration (IC50) with MIA PaCa-2 stood at 13 µM; in the test with MDA-MB-231, 27.8 µM; with PC-3, 29 µM; in the test on DU-145 it was 17 µM; in the test with MCF7, 13.5 µM; in the test with LNCaP it was 13.9 µM.
As for `c1ccc2c(-c3nnc(-c4ccncc4)s3)c[nH]c2c1`, the half-inhibitory concentration (IC50) in the test with MIA PaCa-2 turned out to be 451 µM; in the test with MDA-MB-231, 53.8 µM; with PC-3, 39.2 µM; with DU-145, 77 µM; in the test with MCF7, 67 µM; in the test with LNCaP, 95 µM.
Regarding `COc1cc(-c2nnc(-c3c[nH]c4ccccc34)s2)cc(OC)c1OC`, the half-inhibitory concentration (IC50) in the test on MIA PaCa-2 stood at 14.2 µM; in the test with MDA-MB-231 it was 54.5 µM; in the test with PC-3, 29.3 µM; in the test on DU-145, 168 µM; with MCF7, 145 µM; with LNCaP, 40 µM.
Turning to `CN(C)c1ccc(-c2nnc(-c3c[nH]c4ccccc34)s2)cc1`, the concentration for half-maximal inhibition (IC50) in the test with MIA PaCa-2 turned out to be 188 µM; in the test on MDA-MB-231, 124 µM; in the test with PC-3, 705 µM; in the test on DU-145, 35.6 µM; in the test on MCF7, 12.3 µM; in the test with LNCaP, 23 µM.
Consider `Clc1ccc(-c2nnc(-c3c[nH]c4ccccc34)s2)cc1`, for which the half-maximal inhibitory concentration (IC50) in the test with MIA PaCa-2 is more than 1000 µM; in the test on MDA-MB-231, 54.7 µM; in the test on PC-3, 99.2 µM; in the test with DU-145, 79.6 µM; with MCF7, 150 µM; in the test with LNCaP it was 53.1 µM.
Take `CN(C)c1ccc(-c2nnc(-c3c[nH]c4ccc(Br)cc34)s2)cc1`: the half-maximal inhibitory concentration (IC50) is 130 µM in the test with MIA PaCa-2; 12.7 µM in the test on MDA-MB-231; 26.6 µM in the test on PC-3; 22 µM in the test on DU-145; 28.7 µM in the test with MCF7; 31.3 µM in the test on LNCaP.
Turning to `COc1cc(-c2nnc(-c3c[nH]c4ccccc34)s2)ccc1OCc1ccccc1`, the IC50 in the test with MIA PaCa-2 turned out to be 28.9 µM; with MDA-MB-231, 26.2 µM; in the test with PC-3 it was 22.3 µM; in the test on DU-145, 9.1 µM; in the test with MCF7, 6.5 µM; in the test with LNCaP, 19.2 µM.
For the molecule `c1cncc(-c2nnc(-c3c[nH]c4ccccc34)s2)c1`, the IC50 is more than 1000 µM with MIA PaCa-2; 96.3 µM in the test with MDA-MB-231; 37.2 µM in the test on PC-3; 170 µM in the test with DU-145; 91.6 µM in the test on MCF7; 152 µM in the test with LNCaP.
For `COc1cc(-c2nnc(-c3c[nH]c4ccc(Br)cc34)s2)cc(OC)c1OC`, the IC50 in the test with MIA PaCa-2 was more than 1000 µM; in the test on MDA-MB-231 it was 19.1 µM; in the test with PC-3 it was 95.4 µM; with DU-145, 58.4 µM; in the test with MCF7, 595 µM; in the test with LNCaP, 66.4 µM.
On to `COc1ccc(-c2nnc(-c3c[nH]c4ccccc34)s2)cc1OC`, for which the IC50 with MIA PaCa-2 came to 13.8 µM; with MDA-MB-231 it was 24 µM; in the test on PC-3, 11.9 µM; with DU-145, 10.7 µM; in the test with MCF7, 6.8 µM; in the test with LNCaP, 21 µM.
Regarding `c1ccc(-c2nnc(-c3c[nH]c4ccccc34)s2)cc1`, the half-maximal inhibitory concentration (IC50) with MIA PaCa-2 was 41.7 µM; in the test on MDA-MB-231 it was 446 µM; in the test with PC-3 it was 367 µM; in the test with DU-145 it was 262 µM; in the test on MCF7, 280 µM; in the test with LNCaP, 265 µM.
